The values that follow come from publication PMC10925991 (Heliyon, 2024).

Test [1] relates to RPE-1 human normal Retina pigmented epithelium cells. Kind of test: MTT anti-proliferative assay, RPE-1. The settings on record: RPE-1, 48 h, read-out: IC50 (μM) ± SD RPE-1. It counts as cell-based. In outline:
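RPE-1 cells were grown at 37 °C (5% CO₂, humidified) in RPMI-1640 with 10% heat-inactivated FBS and 100 U/mL penicillin/streptomycin. After 24 h, the medium was changed to serum-free, and serial dilutions of test compound in DMSO were added for 48 h. MTT solution (2.5 mg/mL) was then added for 4 h, formazan was dissolved in DMSO, and A590 was read. Triplicates were repeated on three days. % cytotoxicity = (1 − As/Ab) × 100, from which IC50 was derived.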

The subject of test [2] is MCF-7 breast adenocarcinoma cells. Kind of test: MTT anti-proliferative assay, MCF-7. It counts as cell-based. Conditions: Homo sapiens, MCF7, 48 h, read-out: IC50 (μM) ± SD MCF-7. In general terms: Tetrazolium assays rely on reduction of a dye to a coloured formazan, in cell work by metabolically active cells.

As a reminder, the IC50 is the concentration that gives 50% inhibition. In the case of `O=c1[nH]c(=S)[nH]c2nc(-c3ccccc3)cc(-c3ccc4ccccc4n3)c12` [Compound 1, 7-phenyl-5-(quinolin-2-yl)-2-thioxo-2,3-dihydropyrido[2,3-d] pyrimidin-4(1H)-one], the IC50 is 54.2 ± 2.3 µM in test [1] and 45.5 ± 2.5 µM in test [2]. Turning to `CSc1nc2nc(-c3ccccc3)cc(-c3ccc4ccccc4n3)c2c(=O)[nH]1` [Compound 2, 2-(methylthio)-7-phenyl-5-(quinolin-2-yl) pyrido [2,3-d] pyrimidin-4(3H)-one], the IC50 in test [1] is 52.6 ± 1.9 µM; in test [2] it was 43.2 ± 2.2 µM. Turning to `O=c1c2c(-c3ccc4ccccc4n3)cc(-c3ccccc3)nc2nc2n(-c3ccccc3)nc(-c3ccccc3)n12` [Compound 5a, 1,3,8-triphenyl-6-(quinolin-2-yl) pyrido [2,3-d] [1,2,4] triazolo[4,3-a] pyrimidin-5(1H)-one], the IC50 in test [1] worked out at 26.4 ± 1.4 µM; in test [2] it was 15.1 ± 2.3 µM. For `CS(=O)(=O)c1nc2nc(-c3ccccc3)cc(-c3ccc4ccccc4n3)c2c(=O)[nH]1` [Compound 6, 2-(methylsulfonyl)-7-phenyl-5-(quinolin-2-yl) pyrido [2,3-d] pyrimidin-4(3H)-one] the same measures were 47.3 ± 1.7 µM and 37.8 ± 1.4 µM. Take `O=c1[nH]c(N2CCNCC2)nc2nc(-c3ccccc3)cc(-c3ccc4ccccc4n3)c12` [Compound 7a, 7-phenyl-2-(piperazin-1-yl)-5-(quinolin-2-yl) pyrido [2,3-d] pyrimidin-4(3H)-one]: the 50% inhibitory concentration (IC50) was 42.1 ± 1.9 µM in test [1] and 31.2 ± 1.8 µM in test [2].

On to `O=c1[nH]c(N2CCOCC2)nc2nc(-c3ccccc3)cc(-c3ccc4ccccc4n3)c12` [Compound 7b, 2-morpholino-7-phenyl-5-(quinolin-2-yl) pyrido [2,3-d] pyrimidin-4(3H)-one], for which the half-maximal inhibitory concentration (IC50) in test [1] was 43.5 ± 1.5 µM; in test [2], 32.5 ± 1.3 µM. For `O=C(O)c1ccccc1Nc1nc2nc(-c3ccccc3)cc(-c3ccc4ccccc4n3)c2c(=O)[nH]1` [Compound 8, 2-((4-oxo-7-phenyl-5-(quinolin-2-yl)-3,4-dihydropyrido[2,3-d]pyrimidin-2-yl)amino) benzoic acid] the same measures were 45.2 ± 1.5 µM and 35.4 ± 1.1 µM.

Turning to `O=c1c2ccccc2[nH]c2nc3nc(-c4ccccc4)cc(-c4ccc5ccccc5n4)c3c(=O)n12` [Compound 9, 2-phenyl-4-(quinolin-2-yl)-5H-pyrido [2′,3':4,5] pyrimido [2,1-b] quinazoline-5,7(12H)-dione], the results for the IC50 in test [1] and in test [2] were 21.2 ± 1.1 µM and 8.1 ± 2.1 µM, respectively. For `CSc1nc(Cl)c2c(-c3ccc4ccccc4n3)cc(-c3ccccc3)nc2n1` [Compound 10, 4-chloro-2-(methylthio)-7-phenyl-5-(quinolin-2-yl) pyrido[2,3-d] pyrimidine] the same measures were 50.4 ± 1.8 µM and 40.1 ± 2.3 µM. The corresponding values for `NNc1nc(NN)c2c(-c3ccc4ccccc4n3)cc(-c3ccccc3)nc2n1` [Compound 11, 2,4-dihydrazinyl-7-phenyl-5-(quinolin-2-yl) pyrido [2,3-d] pyrimidine] are 40.1 ± 1.6 µM and 29.5 ± 1.5 µM. The corresponding values for `c1ccc(Nc2nc(Nc3ccccc3)c3c(-c4ccc5ccccc5n4)cc(-c4ccccc4)nc3n2)cc1` [Compound 13a, N^2, N^4,7-triphenyl-5-(quinolin-2-yl) pyrido [2,3-d] pyrimidine-2,4-diamine] are 34.7 ± 1.3 µM and 23.9 ± 2.1 µM. For the molecule `Clc1ccc(Nc2nc(Nc3ccc(Cl)cc3)c3c(-c4ccc5ccccc5n4)cc(-c4ccccc4)nc3n2)cc1` [Compound 13b, N^2, N^4-bis(4-chlorophenyl)-7-phenyl-5-(quinolin-2-yl) pyrido [2,3-d] pyrimidine-2,4-diamine], the IC50 is 32.4 ± 1.7 µM in test [1] and 21.8 ± 2.2 µM in test [2]. With `COc1ccc(Nc2nc(Nc3ccc(OC)cc3)c3c(-c4ccc5ccccc5n4)cc(-c4ccccc4)nc3n2)cc1` [Compound 13c, N^2, N^4-bis(4-methoxyphenyl)-7-phenyl-5-(quinolin-2-yl) pyrido [2,3-d] pyrimidine-2,4-diamine], the IC50 in test [1] is 33.2 ± 1.4 µM; in test [2] it was 22.5 ± 2.3 µM. The corresponding values for `c1ccc(-c2cc(-c3ccc4ccccc4n3)c3c(N4CCNCC4)nc(N4CCNCC4)nc3n2)cc1` [Compound 14a, 7-phenyl-2,4-di (piperazin-1-yl)-5-(quinolin-2-yl) pyrido [2,3-d] pyrimidine] are 28.1 ± 1.6 µM and 18.7 ± 1.9 µM. Turning to `c1ccc(-c2cc(-c3ccc4ccccc4n3)c3c(N4CCOCC4)nc(N4CCOCC4)nc3n2)cc1` [Compound 14b, 4,4'-(7-phenyl-5-(quinolin-2-yl)pyrido [2,3-d]pyrimidine-2,4-diyl) dimorpholine], the IC50 in test [1] is 29.3 ± 1.1 µM; in test [2], 19.2 ± 1.5 µM. For `O=C(O)c1ccccc1Nc1nc(Nc2ccccc2C(=O)O)c2c(-c3ccc4ccccc4n3)cc(-c3ccccc3)nc2n1` [Compound 15, 2,2'-((7-phenyl-5-(quinolin-2-yl)pyrido [2,3-d]pyrimidine-2,4-diyl)bis(azanediyl)) dibenzoic acid] the same measures were 38.2 ± 1.1 µM and 27.1 ± 1.2 µM.

`O=c1c2ccccc2nc2n1c1nc(-c3ccccc3)cc(-c3ccc4ccccc4n3)c1c1nc3ccccc3c(=O)n12` [Compound 16, 8-phenyl-6-(quinolin-2-yl)-11H,18H-pyrido [3′,2':5,6] pyrimido [2,1-b:4,3-b'] diquinazoline-11,18-dione]: the results for the IC50 in test [1] and in test [2] were 17.5 ± 1.8 µM and 6.2 ± 1.3 µM, respectively. The corresponding values for `COc1cccc2c1C(=O)c1c(O)c3c(c(O)c1C2=O)C[C@@](O)(C(=O)CO)C[C@@H]3O[C@H]1C[C@H](N)[C@H](O)[C@H](C)O1` [Doxorubicin, reference compound] are 30.1 ± 3.1 µM and 10.5 ± 2.2 µM. Consider `CNC(=O)c1cc(Oc2ccc(NC(=O)Nc3ccc(Cl)c(C(F)(F)F)c3)cc2)ccn1` [Sorafenib, reference compound], for which the IC50 in test [2] worked out at 31 µM. The same measure, in the same setting: as for `CS(=O)(=O)CCNCc1ccc(-c2ccc3ncnc(Nc4ccc(OCc5cccc(F)c5)c(Cl)c4)c3c2)o1` [lapatinib, reference compound], the figure is 136 µM.
